Data set [1] is described as follows: melting temperature; fluorescence melt of hairpins on a sequencing array, two-state fit, raised by 9.35 °C to match UV melts. The settings on record: sodium 0.088 M. The method in brief:
(§1)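 Folding enthalpy and melting temperature were estimated with bootstrapped two-state fits and combined across four replicates by inverse-variance weighting, with fitted temperatures raised by 9.35 °C to match UV melts. The data were Cy3 fluorescence of library hairpins, with annealed Cy3 and quencher oligos, on a sequenced MiSeq flow cell in 50 mM Na-HEPES pH 8.0, 25 mM NaCl, imaged in 2.5 °C steps up to 60 °C and normalised to pre-quench Cy3 and control constructs.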

Data set [2] can be described thus: folding enthalpy; higher = less favourable; fluorescence melt of hairpins on a sequencing array, two-state fit. The settings on record: sodium 0.088 M. In short, it runs like this: as §1

Take GCCGCGCGAAAGCATGGC (((..((....))..))): the Tm in data set [1] turned out to be 60.1 °C. Also, in data set [2], the folding enthalpy was -26.7 kcal/mol.
As for GCCGCGCGAAAGCCCTGC ((.(.((....)).).)), in data set [1], the Tm is 28.6 °C. The folding enthalpy in data set [2] was -12.1 kcal/mol.
On to GCCGCGCGAAAGCGACGC ((..(((....)))..)), for which the Tm in data set [1] is 55.1 °C. The folding enthalpy in data set [2] was -11.9 kcal/mol.
As to GCCGCGCGAAAGCGCAGC ((.((((....)))).)), in data set [1], the Tm was found to be 64 °C. Further, the folding enthalpy in data set [2] was -15.2 kcal/mol.
As for GCCGCGCGAAAGCTGGGC (((..((....))..))), in data set [1], the Tm was determined as 56.3 °C. In data set [2], the folding enthalpy was -20 kcal/mol.
Taken in the same sequence, the figures for GCCGCTCCGAAAGGAGGC (((..(((....)))))) were 55.4 °C and -9.81 kcal/mol.
On to GCCGCTGGAAACAGCGAC (.(((((....))))).), for which the Tm in data set [1] stood at 52.6 °C. In addition, the folding enthalpy in data set [2] was -13.9 kcal/mol.
For the sequence GCCGGAGGAAACCCCGGC (((((.(....).))))), the Tm in data set [1] is 59.6 °C. In data set [2], the folding enthalpy was -36 kcal/mol.
Consider GCCGGCGAAAGCCAAGGC ((((((....)))..))), for which the Tm in data set [1] is 65.3 °C. Further, the folding enthalpy in data set [2] was -22.8 kcal/mol.
Consider GCCGGCGAAAGCCCTGGC ((((((....)))..))), for which the Tm in data set [1] is 56.6 °C. Also, in data set [2], the folding enthalpy is -16.2 kcal/mol.
The corresponding values for GCCGGCGAAAGCCTCGGC ((((((....)))..))) are 53.3 °C and -19.9 kcal/mol.
GCCGGCGGAAACGCCAGC ((.((((....)))).)): the Tm in data set [1] was determined as 58.5 °C. Besides, in data set [2], the folding enthalpy is -15.4 kcal/mol.
In the case of GCCGGCTCGAAAGAGGGC (((..(((....)))))), in data set [1], the Tm amounted to 46.9 °C. The folding enthalpy in data set [2] was -19.2 kcal/mol.
Consider GCCGGGACGAAAGTCGGC (((..(((....)))))), for which, in data set [1], the Tm was found to be 60.9 °C. Moreover, the folding enthalpy in data set [2] was -29.8 kcal/mol.
Turning to GCCGGGCGAAAGCACTGC ((.(.((....)).).)), the Tm in data set [1] is 50.8 °C. Moreover, the folding enthalpy in data set [2] is -18.6 kcal/mol.
GCCGGGCGAAAGCAGGGC (((..((....))..))): in data set [1], the Tm came out at 62.2 °C. Besides, the folding enthalpy in data set [2] is -29 kcal/mol.
GCCGGGCGAAAGCATGGC (((..((....))..))): the Tm in data set [1] stood at 64.9 °C. The folding enthalpy in data set [2] is -26.8 kcal/mol.
Take GCCGGGCGAAAGCCCAGC ((.((((....)))).)): the Tm in data set [1] stood at 64.8 °C. Further, in data set [2], the folding enthalpy was -15.8 kcal/mol.
As to GCCGGGCGAAAGCCCCGC ((.((((....)))).)), the Tm in data set [1] worked out at 54.4 °C. Moreover, in data set [2], the folding enthalpy is -16.2 kcal/mol.
For the sequence GCCGGGCGAAAGCCCTGC ((.((((....)))).)), the Tm in data set [1] amounted to 57.2 °C. Moreover, in data set [2], the folding enthalpy is -14.9 kcal/mol.
The corresponding values for GCCGGGCGAAAGCCGAGC ((..(((....)))..)) are 57.4 °C and -14.8 kcal/mol.
Turning to GCCGGGCGAAAGCCGTGC ((..(((....)))..)), the Tm in data set [1] was 50.2 °C. For the same sequence, the folding enthalpy in data set [2] was -13.7 kcal/mol.
For the sequence GCCGGGCGAAAGCGTGGC (((..((....))..))), the Tm in data set [1] turned out to be 65.9 °C. In data set [2], the folding enthalpy is -36.4 kcal/mol.
Take GCCGGGCGAAAGCTAGGC (((..((....))..))): in data set [1], the Tm was 66.6 °C. For the same sequence, the folding enthalpy in data set [2] was -34.4 kcal/mol.
With GCCGGGGGAAACCCCGAC (.(((((....))))).), the Tm in data set [1] turned out to be 51.8 °C. Also, the folding enthalpy in data set [2] is -13.2 kcal/mol.
For GCCGTACCGAAAGGTGGC (((..(((....)))))), the Tm in data set [1] worked out at 53.8 °C. In data set [2], the folding enthalpy is -25.1 kcal/mol.
Take GCCGTACGAAAGTAAGGC (((.(((....))).))): the Tm in data set [1] worked out at 60.1 °C. Moreover, in data set [2], the folding enthalpy is -36.6 kcal/mol.
The corresponding values for GCCGTAGCGAAAGCTGGC (((..(((....)))))) are 55.6 °C and -31.5 kcal/mol.
Turning to GCCGTAGGAAACTGCGGC ((((.((....)).)))), the Tm in data set [1] was determined as 61.6 °C. Besides, in data set [2], the folding enthalpy was -37.3 kcal/mol.
Take GCCGTCGAAAGACAAGGC ((((((....)))..))): in data set [1], the Tm came to 55.2 °C. For the same sequence, the folding enthalpy in data set [2] was -32.8 kcal/mol.
In the case of GCCGTCGAAAGACAGGC ((((((....))).))), the Tm in data set [1] was 65.2 °C. For the same sequence, in data set [2], the folding enthalpy was -27 kcal/mol.
The corresponding values for GCCGTCGAAAGACATGGC ((((((....)))..))) are 52.1 °C and -23.9 kcal/mol.
Take GCCGTCGAAAGACTGGC ((((((....))).))): the Tm in data set [1] was 56.4 °C. The folding enthalpy in data set [2] was -33.4 kcal/mol.
On to GCCGTCGGAAACAACGGC (((((.(....).))))), for which the Tm in data set [1] came to 53.9 °C. In data set [2], the folding enthalpy is -47.5 kcal/mol.
Taken in the same sequence, the figures for GCCGTCGGAAACGACAGC ((.((((....)))).)) were 53 °C and -16.6 kcal/mol.
Taken in the same sequence, the figures for GCCGTGACGAAAGTCGGC (((..(((....)))))) were 57.1 °C and -23.3 kcal/mol.
Consider GCCGTGCGAAAGCATAGC ((..(((....)))..)), for which the Tm in data set [1] amounted to 43.3 °C. Moreover, the folding enthalpy in data set [2] is -13.6 kcal/mol.
